Active and inactive are the calls of the source. No cut-off for these calls is given here.
Experiments:
[1] = system: beta-glucosidase; assay: (§1) Drug metabolism assessed as zebrafish intestinal beta-glucosidase-mediated deglycosylation of compound at 80 uM after 2.5 hrs by resorufin-beta-D-glucopyranoside-based fluorescence assay; format: ADME, Danio rerio; conditions: zebrafish intestinal beta-glucosidase, probe resorufin-beta-D-glucopyranoside, read-out: Drug metabolism
Outline: (§2)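 Larvae at 7 dpf (24 per well) were incubated in E3 without methylene blue with Res-β-Glc probe at 400 μM, with or without 80 μM compound, for 2.5 h at 31 °C, then washed. Larvae showing reduced fluorescence against probe-alone larvae were counted by microscopy (n = 3, SD). Lysates were also read at ex 570/em 610 nm.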

[2] = species: Danio rerio; assay: Teratogenic effect in zebrafish assessed as abnormal heart at 160 uM after 72 hrs by microscopy; format: organism-based; conditions: in vivo
Outline: (§3)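 Fertilized eggs were exposed from the eight-cell stage, 8 per well, at 31 °C for 72 h. Development, malformations and survival were then recorded by microscopy.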

[3] = species: Danio rerio; assay: Teratogenic effect in zebrafish assessed as delayed hatching at 160 uM after 72 hrs by microscopy; format: organism-based; conditions: in vivo; outline: as §3
[4] = species: Danio rerio; assay: Teratogenic effect in zebrafish assessed as developmental toxicity at 40 to 80 uM after 72 hrs by microscopy; format: organism-based; conditions: in vivo; outline: as §3
[5] = system: Danio rerio; assay: Teratogenic effect in zebrafish assessed as heart sac edema at 160 uM after 72 hrs by microscopy; format: organism-based; conditions: in vivo; outline: as §3
[6] = system: HCT-116; assay: Induction of apoptosis in human HCT116 cells assessed as PARP cleavage at 20 uM after 72 hrs by immunoblotting; format: functional, cell-based
Outline: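 HCT116 cells were treated with 20 μM compound for 72 h and lysed in ice-cold buffer with PMSF and protease inhibitors. Protein in the cleared supernatant was measured by BCA, and PARP cleavage was detected by western blot with actin as reference.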

[7] = species: Danio rerio; assay: Teratogenic effect in zebrafish assessed as slow heartbeat at 160 uM after 72 hrs by microscopy; format: organism-based; conditions: in vivo; outline: as §3
[8] = system: Cancer cell lines; assay: Antitumor activity against human HCT116 cells xenografted in 48 hpf zebrafish embryo assessed as inhibition of cancer cell proliferation at 80 uM treated for 4 days; format: functional, cell-based
Outline: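 HCT116 cells labelled with 2 μg/mL DiI were injected into the yolk sac of 48 hpf embryos. Embryos were held singly in E3 without methylene blue with compound (80 μM), 10 μM API-H7 as positive control or DMSO, at 31 °C for 96 h, 8 per group. Larvae were dissociated with collagenase/dispase for 2 h at 37 °C, fixed in paraformaldehyde, and fluorescent cells counted by microscopy. Two independent assays.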

[9] = species: Danio rerio; assay: Teratogenic effect in zebrafish assessed as skeletal deformities at 160 uM after 72 hrs by microscopy; format: organism-based; conditions: in vivo; outline: as §3
[10] = species: Danio rerio; assay: Teratogenic effect in zebrafish assessed as abnormal head at 160 uM after 72 hrs by microscopy; format: organism-based; conditions: in vivo; outline: as §3
[11] = system: HCT-116; assay: Cytotoxicity against human HCT116 cells at 1.25 to 20 uM after 96 hrs by MTT assay; format: functional, cell-based
Outline: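 HCT116 cells in DMEM with 10% FBS, seeded at 4 × 10^3 per well and left overnight at 37 °C. Treated in 1% FBS–DMEM for 96 h, then MTT for 3 h. Formazan dissolved in DMSO, absorbance read at 570 nm. DMSO vehicle control. Two independent assays, mean ± SD.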

[12] = species: Danio rerio; assay: Teratogenic effect in zebrafish assessed as abnormal development of yolk sac at 160 uM after 72 hrs by microscopy; format: toxicity, organism-based; conditions: in vivo; outline: as §3
[13] = as §1; format: ADME, Danio rerio; conditions: 2.5 h, 80 µM; outline: as §2
[14] = system: Cancer cell lines; assay: Antitumor activity against human HCT116 cells xenografted in 48 hpf zebrafish embryo assessed as inhibition of cancer cell proliferation compound treated for 4 days; format: functional, cell-based
[15] = Drug metabolism assessed as zebrafish intestinal beta-glucosidase-mediated formation of quercetin at 80 uM after 2.5 hrs by resorufin-beta-D-glucopyranoside-based fluorescence assay; format: ADME, Danio rerio; outline: as §2
[16] = Drug metabolism assessed as zebrafish intestinal beta-glucosidase-mediated formation of quercetin after 2.5 hrs by resorufin-beta-D-glucopyranoside-based fluorescence assay; format: ADME, Danio rerio; outline: as §2

SMILES	metabolised at 2.5 h, 80 µM [1]	Activity [2]	Activity [3]	Activity [4]	Activity [5]	Activity [6]	Activity [7]	Activity [8]	Activity [9]	Activity [10]	Activity [11]	Activity [12]	Drug metabolism [13]	Activity [14]	Drug metabolism [15]	Drug metabolism [16]
O=c1c(O)c(-c2ccc(O[C@@H]3O[C@H](CO)[C@@H](O)[C@H](O)[C@H]3O)c(O)c2)oc2cc(O)cc(O)c12 [SPIRAEOSIDE]	45%	31.25%	31.25%	Non-toxic	31.25%	Active	31.25%	inactive	31.25%	31.25%	Active	31.25%	–	–	–	–
O=c1c(O)c(-c2ccc(O)c(O)c2)oc2cc(O)cc(O)c12 [QUERCETIN]	–	Non-toxic	Non-toxic	Non-toxic	Non-toxic	Active	Non-toxic	Active	Non-toxic	Non-toxic	Active	Non-toxic	metabolite_notdetected	–	–	–
C[C@@H]1O[C@@H](Oc2c(-c3ccc(O)c(O)c3)oc3cc(O)cc(O)c3c2=O)[C@H](O)[C@H](O)[C@H]1O	–	–	–	–	–	–	–	inactive	–	–	Active	–	–	–	–	–
O=c1c(O[C@@H]2O[C@H](CO)[C@@H](O)[C@H](O)[C@H]2O)c(-c2ccc(O)c(O)c2)oc2cc(O)cc(O)c12 [ISOQUERCETIN]	57%	Non-toxic	Non-toxic	Non-toxic	Non-toxic	Active	Non-toxic	Active	Non-toxic	Non-toxic	Active	Non-toxic	–	Dose-dependent effect	metabolite_detected	Dose-dependent effect
O=c1c(O[C@@H]2O[C@H](CO)[C@H](O)[C@H](O)[C@H]2O)c(-c2ccc(O)c(O)c2)oc2cc(O)cc(O)c12	–	–	–	–	–	–	–	inactive	–	–	Active	–	–	–	–	–
